# Screening results from PubChem BioAssay.
# Most compounds without a hit are left out; they make up all but 9.6% or so of the library.
# TNAP inh hiacc: blocks human TNAP under high phosphate acceptor concentration. purified TNAP, CDP-star luminescence, 1 M DEA. hit rate 0.03% among 200,000. P05186. inhibition, % at 20 µM;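 active means over 50% inhibition of tissue-nonspecific alkaline phosphatase at 20 µM in the single-dose screen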;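 further: plate controls were DMSO wells for no effect and EDTA-quenched wells as full inhibition for full effect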
# Target sequence (P05186 whole entry, looked up): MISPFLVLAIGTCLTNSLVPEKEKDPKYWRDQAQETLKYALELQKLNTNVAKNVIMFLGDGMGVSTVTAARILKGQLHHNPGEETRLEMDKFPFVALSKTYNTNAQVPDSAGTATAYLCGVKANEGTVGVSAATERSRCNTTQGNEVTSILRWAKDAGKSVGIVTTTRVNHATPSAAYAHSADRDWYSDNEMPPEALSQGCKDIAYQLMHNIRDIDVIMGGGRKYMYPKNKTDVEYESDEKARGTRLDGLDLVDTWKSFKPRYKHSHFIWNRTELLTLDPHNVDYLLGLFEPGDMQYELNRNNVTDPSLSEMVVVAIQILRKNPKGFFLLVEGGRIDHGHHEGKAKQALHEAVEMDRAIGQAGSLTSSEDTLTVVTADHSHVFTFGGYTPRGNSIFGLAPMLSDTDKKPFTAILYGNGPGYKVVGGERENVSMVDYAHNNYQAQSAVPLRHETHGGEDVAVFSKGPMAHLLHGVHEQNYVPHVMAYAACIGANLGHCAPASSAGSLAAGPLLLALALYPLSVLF
# HCT116 PTEN-null: growth suppressors of cells with PTEN tumor suppressor deletion. hit rate 1.2% among 140,000. HCT116 PTEN-null viability, CellTiter-Glo, 60 h; stronger effect = lower value. viability, % at 10 µM;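 active means viability at or below a set limit, 4 SD under the median of all tested compounds, cut at about 3.7% in these data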;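 further: PTEN knockout HCT116 line with beta catenin targeted HCT116 as companion control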
# TNAP act hiacc: TNAP (human) activation, high acceptor. P05186. purified TNAP, CDP-star luminescence, 1 M DEA, 30 min; stronger effect = higher value; 0 = EDTA background, 1 = DMSO-only activity. activation factor at 20 µM. 200,000 tested, under 10 active. AID 1136;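 active means activation factor at least 2 at 20 µM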
#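 Dosing: 20 µM single point. System: human TNAP. Amount: TNAP 1/800 final. Incubation: 30 min, room temperature. Read-out: TNAP activation factor scaled between EDTA and DMSO control wells. Signal: luminescence from CDP-star hydrolysis. Medium: 1 M DEA, pH 9.8, Mg2+, Zn2+. Control set: EDTA negative control, DMSO positive control.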
# L major viab: Leishmania major promastigote growth inhibition; hit rate 9% among 200,000; Leishmania major promastigotes, resazurin fluorescence viability; inhibition, % at 10 µM; in the data active means inhibition above about 50%;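 further: promastigotes grown with compound for 44 hours at 28 °C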
# TNAP inh noacc: blocks human TNAP activity with no phosphate acceptor present. P05186. inhibition, % at 20 µM. purified TNAP, CDP-star luminescence, 30 min. hit rate 0.26% among 200,000;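 active means tissue-nonspecific alkaline phosphatase inhibition above about 50% at 20 µM in the single-dose screen, limit read from the data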;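 further: 0% = DMSO negative control and 100% = EDTA positive control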
# bCat KO growth: beta-catenin-lacking colon tumor cell growth suppression; viability, % at 10 µM; AID 818; HCT116 beta-catenin knockout viability, CellTiter-Glo, 60 h; stronger effect = lower value; hit rate 1.5% among 140,000;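 active means viability at or under a set limit, the compound median less 4 SD, cut at about 6% in these data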;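 further: 0% = Hyamine 1622 control at 20 µM and 100% = untreated cell control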
# * = called active by the depositor; / = no result shown.
SMILES,TNAP inh hiacc,HCT116 PTEN-null,TNAP act hiacc,L major viab,TNAP inh noacc,bCat KO growth
CN(Cc1ccccc1)c1nc(CN2CCOCC2)nc2scc(-c3ccccc3)c12,-1.0,80.9,1,18.0,-5.4,73.2
C=CCNC(=O)/C(C#N)=C/c1ccc2c(c1)OCCO2,-0.8,/,1,-0.6,-6.0,/
CCc1nnc(NS(=O)(=O)c2ccc(NC(=S)NC(=O)c3ccc(OC)cc3)cc2)s1,2.5,97.5,1,55.0*,15.7,99.9
COc1ccc(CNC(=O)CN(c2ccccc2)S(=O)(=O)N(C)C)cc1,1.1,/,1,0.2,-2.1,/
COc1ccc(CNCCc2ccc(Cl)cc2)cc1OCc1ccccc1,-8.5,/,1.1,96.2*,-7.8,/
O=C(CSCc1nc2ccccc2[nH]1)Nc1ccc(Oc2ccccc2)cc1,-0.2,77.3,1,64.4*,-39.4,76.5
O=C1CCC/C(=N/NC(=O)c2ccc(CN3c4cccc5cccc(c45)S3(=O)=O)cc2)C1,4.0,98.1,1,1.3,-17.9,93.0
O=C(c1cccc(S(=O)(=O)Nc2cccc(C(F)(F)F)c2)c1)N1CCCCC1,-2.1,97.8,1,2.3,-20.6,95.8
O=C(Cn1c(=O)n(CCCC(=O)NC2CCCC2)c(=O)c2ccccc21)NCCC1=CCCCC1,-0.9,2.8*,1,-5.1,-7.6,5.3*
Cc1nonc1OCCNCCNc1ccc([N+](=O)[O-])cc1Cl,-1.3,/,1,87.1*,-3.3,/
CCCCN(C)S(=O)(=O)c1ccc(C(=O)N(CCN(C)C)c2nc3ccc(C)cc3s2)cc1,-2.3,/,1,7.3,-10.3,/
O=C(NCC(c1cccnc1)N1CCN(c2ccccc2F)CC1)OCc1ccccc1 (stereo unspecified),-6.1,68.0,1.1,95.6*,-6.7,56.0
COC(=O)CSc1nnc(NC(=O)/C=C\c2ccc3c(c2)OCO3)s1,-0.7,98.5,1,99.9*,2.5,97.2
CCOC(=O)c1c(-c2ccc(F)cc2)csc1/N=C/N(C)C,-4.5,/,1,-7.0,-14.3,/
COc1cc(/C=N/Nc2nc(Nc3ccccc3)nc(-n3nc(C)cc3C)n2)cc(OC)c1OC,-1.6,66.0,1,100.5*,-81.9,66.3
COc1ccc(-c2cnc(NCc3cc4c(cc3[N+](=O)[O-])OCO4)n2C)cc1,2.8,67.7,1,98.3*,-4.5,71.8
O=C(Nc1cccc(C(=O)N2CCN(Cc3ccccc3)CC2)c1)c1ccccc1,-3.0,78.1,1,75.4*,-1.8,78.5
CC(Oc1ccccc1)C(=O)NNC(=O)c1ccccn1 (stereo unspecified),-2.5,7.5,1,78.8*,-202.1,10.2
COCCNC(=O)C(c1ccc(F)cc1)N(C(=O)CCC(=O)Nc1nccs1)c1cccc(C)c1 (stereo unspecified),-2.8,/,1,12.7,-9.1,/
Cc1ccc(-c2nc(SCC(=O)N(C)C3CCS(=O)(=O)C3)[nH]c2-c2ccc(C)cc2)cc1 (stereo unspecified),-2.0,83.7,1,94.2*,-6.2,95.7
COc1ccc(NC(=O)C2CC(=O)n3cnnc3S2)cc1 (stereo unspecified),-6.2,101.7,1.1,97.7*,-38.5,91.3
COc1ccc(C(=O)Nc2ccc(Cl)cc2C(=O)N2CCCC(C)C2)cc1 (stereo unspecified),-4.5,80.3,1,12.1,-4.7,79.9
COc1ccc(CCn2c(N)c(C(=O)NCc3ccco3)c3nc4ccccc4nc32)cc1,-3.0,32.5,1,23.7,-10.2,40.4
O=C(N/N=C/c1c[nH]c2ccccc12)c1cc(-c2ccc3ccccc3c2)n[nH]1,5.3,17.4,0.9,30.1,2.6,18.6
O=C(N/N=C/c1ccccn1)c1cc(-c2ccc3ccccc3c2)n[nH]1,-2.6,13.2,1,84.1*,-85.6,19.1
SMILES,TNAP inh hiacc,HCT116 PTEN-null,TNAP act hiacc,L major viab,TNAP inh noacc,bCat KO growth
COc1ccc(N2C(=O)CSC2c2ccccc2[N+](=O)[O-])cc1 (stereo unspecified),-0.9,/,1,7.3,-6.1,/
COc1ccc(OCC(O)Cn2ccnc2C)cc1 (stereo unspecified),-0.1,98.0,1,67.0*,-2.9,101.0
COC(=O)c1ccc(N2CCCCC2)c(NS(=O)(=O)c2ccc(C)cc2)c1,-0.8,52.7,1,96.7*,0.3,34.7
CC(C)CC(=O)O/N=C1\C(=O)N(Cc2ccc(Cl)cc2)c2ccc([N+](=O)[O-])cc21,-0.3,64.4,1,-5.2,-3.5,65.4
CC(=O)c1cccc(CN2CCN(Cc3ccc(C)cc3)C(CCO)C2)c1 (stereo unspecified),-1.0,/,1,79.3*,-5.1,/
CCCCCCc1cc2cc(C(N)=O)c(=N)oc2cc1O,-5.0,58.4,1.1,44.5,-33.1,84.1
O=C(CN1CCN(Cc2ccc3c(c2)OCO3)CC1)Nc1ccc2c(c1)OCO2,1.7,100.0,1,91.8*,-1.1,90.7
Cn1cc([N+](=O)[O-])c(C(=O)NCc2cc3cc(Cl)ccc3[nH]2)n1,-3.4,70.0,1,20.2,-8.1,73.5
C/C(=N\NS(=O)(=O)c1ccccc1)c1cc(Cl)cc(Cl)c1O,-7.8,/,1.1,-5.2,-14.0,/
CCCCCCC(C)NC(=S)Nc1cc(S(=O)(=O)N(C)C)ccc1C (stereo unspecified),-5.9,79.6,1.1,-5.0,-33.0,80.1
Cc1cc[n+]2cc(-c3cccc([N+](=O)[O-])c3)c(-c3cccc([N+](=O)[O-])c3)cc2c1,2.6,91.8,1,16.7,-2.0,91.2
C/C=C/c1ccc(OCCCNC(C)CC)c(OC)c1 (stereo unspecified),-3.4,97.2,1,-3.4,1.3,84.8
O=C(COc1ccc([N+](=O)[O-])cc1)NC(C(=O)O)C(O)c1cccc([N+](=O)[O-])c1 (stereo unspecified),-1.5,/,1,-1.4,-2.5,/
CCCOc1cc(N(CC)CC)ccc1/C=C(/C#N)c1nc2ccc(C)cc2[nH]1,28.9,61.9,0.7,66.0*,40.2,68.7
COc1cccc(OCCNC(=O)Nc2cc(F)c(F)cc2Cl)c1,-6.2,/,1.1,-6.0,-2.0,/
CC(C)c1ccccc1NC(=O)COC(=O)c1c2c(nc3ccccc13)CCN(Cc1ccccc1)C2,-4.8,56.3,1,46.2,-10.6,59.6
CC(=O)c1cccc(NC(=O)C(OC(=O)c2cccc(S(=O)(=O)N(C)c3ccccc3)c2)c2ccccc2)c1 (stereo unspecified),-3.2,87.0,1,95.8*,10.3,93.9
CCn1c(NCc2cccc(OC)c2OC)nc2ccccc21,-3.3,90.7,1,6.1,-11.5,88.8
CCOc1ccc(-c2nn(-c3ccccc3)cc2/C=C(\C#N)S(=O)(=O)c2ccccc2)cc1C,-5.9,47.8,1.1,64.0*,-20.7,45.6
Cc1ccc(Nc2cc(C)nn2-c2nc(C)cc(C)n2)cc1,1.8,27.3,1,92.1*,-14.3,20.9
C/C(CCc1ccccc1)=N\NC(=O)c1ccccc1[N+](=O)[O-],0.2,92.7,1,-6.2,-2.3,89.6
COc1ccc(-c2c(C)n([O-])c3c([n+]2=O)CCCCC3)cc1OC,-5.7,/,1.1,-7.1,-10.5,/
CC(C)(C)n1nnnc1C(c1cccs1)N(Cc1cccnc1)Cc1ccccc1Cl (stereo unspecified),-7.7,12.1,1.1,100.1*,-10.6,13.1
S=C(Nc1ccccc1)Nc1nc2ccccc2n1CCOc1ccc(Cl)cc1,-3.1,0.9*,1,66.4*,-35.1,1.1*
